Test results from ChEMBL document CHEMBL2346629, “Discovery and characterization of novel allosteric FAK inhibitors” (Eur J Med Chem, 2013).

Columns and labels:
[1] = biological target: Mitogen-activated protein kinase 13 (Homo sapiens) (UniProt O15264); assay: Inhibition of P38d (unknown origin) using [gamma-33P]ATP assessed as residual activity at 3 uM
[2] = biological target: Serine/threonine-protein kinase Nek7 (Homo sapiens) (UniProt Q8TDX7); assay: Inhibition of NEK7 (unknown origin) using [gamma-33P]ATP assessed as residual activity at 3 uM
Serine/threonine-protein kinase Nek7 (Homo sapiens), sequence (Q8TDX7 whole entry, looked up): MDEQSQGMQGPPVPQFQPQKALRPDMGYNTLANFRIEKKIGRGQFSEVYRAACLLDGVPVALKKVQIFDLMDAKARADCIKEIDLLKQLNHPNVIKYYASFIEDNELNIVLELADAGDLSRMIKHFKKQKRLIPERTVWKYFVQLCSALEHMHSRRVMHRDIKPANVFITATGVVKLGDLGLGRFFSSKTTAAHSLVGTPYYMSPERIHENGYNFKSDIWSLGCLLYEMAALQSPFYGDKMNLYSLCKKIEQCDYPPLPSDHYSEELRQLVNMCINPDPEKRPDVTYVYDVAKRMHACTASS

[3] = biological target: Muscle, skeletal receptor tyrosine-protein kinase (Homo sapiens) (UniProt O15146); assay: Inhibition of MUSK (unknown origin) using [gamma-33P]ATP assessed as residual activity at 3 uM
[4] = biological target: Serine/threonine-protein kinase 4 (Homo sapiens) (UniProt Q13043); assay: Inhibition of MST1 (unknown origin) using [gamma-33P]ATP assessed as residual activity at 3 uM
[5] = biological target: Dual specificity protein kinase CLK3 (Homo sapiens) (UniProt P49761); assay: Inhibition of CLK3 (unknown origin) using [gamma-33P]ATP assessed as residual activity at 3 uM
Procedure, shortened: (§1)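 Reaction Biology HotSpot radiometric profiling panel of 288 kinases (261 wild-type, 27 mutant). Kinase activity was read out by incorporation of [γ-33P]ATP.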

[6] = biological target: Dual specificity protein kinase CLK1 (Homo sapiens) (UniProt P49759); assay: Inhibition of CLK1 CD (unknown origin) using [gamma-33P]ATP assessed as residual activity at 3 uM; procedure, shortened: as §1
Dual specificity protein kinase CLK1 (Homo sapiens), sequence (P49759 whole entry, looked up): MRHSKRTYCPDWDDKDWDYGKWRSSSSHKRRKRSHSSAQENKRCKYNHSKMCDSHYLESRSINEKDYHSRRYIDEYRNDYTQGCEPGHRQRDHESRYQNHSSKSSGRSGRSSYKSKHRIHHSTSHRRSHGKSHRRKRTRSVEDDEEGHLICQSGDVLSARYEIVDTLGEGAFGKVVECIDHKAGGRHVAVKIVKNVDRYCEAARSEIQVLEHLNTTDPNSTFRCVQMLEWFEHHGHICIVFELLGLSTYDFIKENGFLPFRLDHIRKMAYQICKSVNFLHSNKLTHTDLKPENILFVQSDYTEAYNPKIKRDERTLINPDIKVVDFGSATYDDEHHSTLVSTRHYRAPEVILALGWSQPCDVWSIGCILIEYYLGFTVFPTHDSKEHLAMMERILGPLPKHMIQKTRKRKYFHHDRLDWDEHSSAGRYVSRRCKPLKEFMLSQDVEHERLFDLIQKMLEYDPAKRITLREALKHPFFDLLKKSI

[7] = biological target: Casein kinase II subunit alpha' (Homo sapiens) (UniProt P19784); assay: Inhibition of CK2a2 (unknown origin) using [gamma-33P]ATP assessed as residual activity at 3 uM; procedure, shortened: as §1
[8] = biological target: Casein kinase I isoform gamma-2 (Homo sapiens) (UniProt P78368); assay: Inhibition of CK1g2 (unknown origin) using [gamma-33P]ATP assessed as residual activity at 3 uM; procedure, shortened: as §1
[9] = biological target: Casein kinase I isoform delta (Homo sapiens) (UniProt P48730); assay: Inhibition of CK1d (unknown origin) using [gamma-33P]ATP assessed as residual activity at 3 uM
Procedure, shortened: (§2)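 Radiometric profiling across 288 kinases (261 wild-type, 27 mutant), run as an outsourced service. Inhibition read out as [gamma-33P]ATP incorporation into substrate.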

[10] = biological target: Calcium/calmodulin-dependent protein kinase type 1 (Homo sapiens) (UniProt Q14012); assay: Inhibition of CAMK1a (unknown origin) using [gamma-33P]ATP assessed as residual activity at 3 uM; procedure, shortened: as §2
[11] = biological target: Protein-tyrosine kinase 6 (Homo sapiens) (UniProt Q13882); assay: Inhibition of BRK (unknown origin) using [gamma-33P]ATP assessed as residual activity at 3 uM; procedure, shortened: as §2
[12] = tested on: Mast/stem cell growth factor receptor Kit (Homo sapiens), P10721 [V560G]; assay: Inhibition of c-Kit V560G mutant (unknown origin) using [gamma-33P]ATP assessed as residual activity at 3 uM
Mast/stem cell growth factor receptor Kit (Homo sapiens), P10721 [V560G], sequence (P10721 whole entry V560G): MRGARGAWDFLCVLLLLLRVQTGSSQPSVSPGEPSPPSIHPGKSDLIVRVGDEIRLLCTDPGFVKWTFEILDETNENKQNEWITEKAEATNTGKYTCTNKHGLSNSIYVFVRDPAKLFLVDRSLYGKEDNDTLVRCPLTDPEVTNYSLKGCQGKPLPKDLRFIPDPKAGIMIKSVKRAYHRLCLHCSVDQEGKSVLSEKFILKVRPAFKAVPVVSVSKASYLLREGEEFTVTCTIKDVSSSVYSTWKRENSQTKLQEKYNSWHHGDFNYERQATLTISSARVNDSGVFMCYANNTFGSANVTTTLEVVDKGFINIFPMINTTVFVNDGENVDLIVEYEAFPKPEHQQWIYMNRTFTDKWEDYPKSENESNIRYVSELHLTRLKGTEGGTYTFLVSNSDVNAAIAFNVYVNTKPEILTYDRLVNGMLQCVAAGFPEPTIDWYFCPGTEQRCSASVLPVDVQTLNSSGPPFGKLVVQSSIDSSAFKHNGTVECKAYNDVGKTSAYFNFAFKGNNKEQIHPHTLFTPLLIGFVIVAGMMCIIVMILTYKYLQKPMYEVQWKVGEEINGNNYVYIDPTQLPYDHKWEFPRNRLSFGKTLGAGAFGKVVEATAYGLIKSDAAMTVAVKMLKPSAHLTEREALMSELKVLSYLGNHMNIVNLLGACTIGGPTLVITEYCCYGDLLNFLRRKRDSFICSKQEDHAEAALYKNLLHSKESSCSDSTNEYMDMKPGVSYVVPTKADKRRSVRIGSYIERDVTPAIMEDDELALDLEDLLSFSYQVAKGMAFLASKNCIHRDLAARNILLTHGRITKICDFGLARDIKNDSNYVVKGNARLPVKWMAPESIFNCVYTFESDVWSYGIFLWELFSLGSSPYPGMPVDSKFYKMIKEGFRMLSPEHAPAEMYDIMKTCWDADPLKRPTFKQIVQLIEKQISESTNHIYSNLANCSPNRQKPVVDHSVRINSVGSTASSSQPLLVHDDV

[13] = tested on: Mast/stem cell growth factor receptor Kit (Homo sapiens), P10721 [D816V]; assay: Inhibition of c-Kit D816V mutant (unknown origin) using [gamma-33P]ATP assessed as residual activity at 3 uM
Mast/stem cell growth factor receptor Kit (Homo sapiens), P10721 [D816V], sequence (P10721 whole entry D816V): as the sequence (P10721 whole entry V560G) above, with G560V, D816V counted along it

[14] = tested on: Tyrosine-protein kinase BTK (Homo sapiens), Q06187 [E41K]; assay: Inhibition of BTK E41K mutant (unknown origin) using [gamma-33P]ATP assessed as residual activity at 3 uM; procedure, shortened: as §2
[15] = biological target: Tyrosine-protein kinase Lyn (Homo sapiens) (UniProt P07948); assay: Inhibition of LYN-B (unknown origin) using [gamma-33P]ATP assessed as residual activity at 3 uM
Procedure, shortened: (§3)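 Radiometric kinase profiling service covering 288 kinases (261 wild-type, 27 mutant). Inhibition was read as incorporation from [γ-³³P]ATP.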

[16] = biological target: Leucine-rich repeat serine/threonine-protein kinase 2 (Homo sapiens) (UniProt Q5S007); assay: Inhibition of LRRK2 (unknown origin) using [gamma-33P]ATP assessed as residual activity at 3 uM; procedure, shortened: as §3
[17] = biological target: Tyrosine-protein kinase Lck (Homo sapiens) (UniProt P06239); assay: Inhibition of LCK (unknown origin) using [gamma-33P]ATP assessed as residual activity at 3 uM; procedure, shortened: as §3
Tyrosine-protein kinase Lck (Homo sapiens), sequence (P06239 2-509 limits assumed): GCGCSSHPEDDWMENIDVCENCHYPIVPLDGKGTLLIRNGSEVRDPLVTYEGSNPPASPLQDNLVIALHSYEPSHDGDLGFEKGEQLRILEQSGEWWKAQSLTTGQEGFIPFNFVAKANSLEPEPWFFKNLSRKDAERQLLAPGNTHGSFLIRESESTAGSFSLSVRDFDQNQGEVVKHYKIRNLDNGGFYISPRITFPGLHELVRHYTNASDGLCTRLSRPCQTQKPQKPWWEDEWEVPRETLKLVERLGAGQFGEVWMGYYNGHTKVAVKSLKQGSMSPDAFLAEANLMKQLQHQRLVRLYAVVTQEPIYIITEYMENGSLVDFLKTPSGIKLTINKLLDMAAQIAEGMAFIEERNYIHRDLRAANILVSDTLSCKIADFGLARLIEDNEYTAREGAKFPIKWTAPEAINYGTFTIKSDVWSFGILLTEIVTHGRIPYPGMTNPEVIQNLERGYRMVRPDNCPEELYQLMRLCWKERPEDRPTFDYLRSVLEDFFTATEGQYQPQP

[18] = biological target: NUAK family SNF1-like kinase 1 (Homo sapiens) (UniProt O60285); assay: Inhibition of ARK5 (unknown origin) using [gamma-33P]ATP assessed as residual activity at 3 uM; procedure, shortened: as §2
[19] = biological target: ALK tyrosine kinase receptor (Homo sapiens) (UniProt Q9UM73); assay: Inhibition of ALK (unknown origin) using [gamma-33P]ATP assessed as residual activity at 3 uM; procedure, shortened: as §2
[20] = biological target: Serine/threonine-protein kinase VRK1 (Homo sapiens) (UniProt Q99986); assay: Inhibition of VRK1 (unknown origin) using [gamma-33P]ATP assessed as residual activity at 3 uM
Serine/threonine-protein kinase VRK1 (Homo sapiens), sequence (Q99986 whole entry): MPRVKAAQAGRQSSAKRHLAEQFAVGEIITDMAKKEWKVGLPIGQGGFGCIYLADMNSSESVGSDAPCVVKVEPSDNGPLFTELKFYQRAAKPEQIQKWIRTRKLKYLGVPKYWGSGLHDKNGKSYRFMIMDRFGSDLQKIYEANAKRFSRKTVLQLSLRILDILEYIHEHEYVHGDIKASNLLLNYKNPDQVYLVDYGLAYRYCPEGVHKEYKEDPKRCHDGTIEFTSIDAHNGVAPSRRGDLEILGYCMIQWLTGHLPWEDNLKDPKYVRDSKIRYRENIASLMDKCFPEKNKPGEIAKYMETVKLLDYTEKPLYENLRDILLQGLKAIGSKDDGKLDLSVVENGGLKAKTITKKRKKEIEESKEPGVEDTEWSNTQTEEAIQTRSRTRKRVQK

[21] = biological target: Serine/threonine-protein kinase 33 (Homo sapiens) (UniProt Q9BYT3); assay: Inhibition of STK33 (unknown origin) using [gamma-33P]ATP assessed as residual activity at 3 uM
[22] = biological target: Homeodomain-interacting protein kinase 1 (Homo sapiens) (UniProt Q86Z02); assay: Inhibition of HIPK1 (unknown origin) using [gamma-33P]ATP assessed as residual activity at 3 uM; procedure, shortened: as §3
[23] = biological target: Ephrin type-B receptor 2 (Homo sapiens) (UniProt P29323); assay: Inhibition of EPHB2 (unknown origin) using [gamma-33P]ATP assessed as residual activity at 3 uM; procedure, shortened: as §1
Ephrin type-B receptor 2 (Homo sapiens), sequence (P29323 whole entry): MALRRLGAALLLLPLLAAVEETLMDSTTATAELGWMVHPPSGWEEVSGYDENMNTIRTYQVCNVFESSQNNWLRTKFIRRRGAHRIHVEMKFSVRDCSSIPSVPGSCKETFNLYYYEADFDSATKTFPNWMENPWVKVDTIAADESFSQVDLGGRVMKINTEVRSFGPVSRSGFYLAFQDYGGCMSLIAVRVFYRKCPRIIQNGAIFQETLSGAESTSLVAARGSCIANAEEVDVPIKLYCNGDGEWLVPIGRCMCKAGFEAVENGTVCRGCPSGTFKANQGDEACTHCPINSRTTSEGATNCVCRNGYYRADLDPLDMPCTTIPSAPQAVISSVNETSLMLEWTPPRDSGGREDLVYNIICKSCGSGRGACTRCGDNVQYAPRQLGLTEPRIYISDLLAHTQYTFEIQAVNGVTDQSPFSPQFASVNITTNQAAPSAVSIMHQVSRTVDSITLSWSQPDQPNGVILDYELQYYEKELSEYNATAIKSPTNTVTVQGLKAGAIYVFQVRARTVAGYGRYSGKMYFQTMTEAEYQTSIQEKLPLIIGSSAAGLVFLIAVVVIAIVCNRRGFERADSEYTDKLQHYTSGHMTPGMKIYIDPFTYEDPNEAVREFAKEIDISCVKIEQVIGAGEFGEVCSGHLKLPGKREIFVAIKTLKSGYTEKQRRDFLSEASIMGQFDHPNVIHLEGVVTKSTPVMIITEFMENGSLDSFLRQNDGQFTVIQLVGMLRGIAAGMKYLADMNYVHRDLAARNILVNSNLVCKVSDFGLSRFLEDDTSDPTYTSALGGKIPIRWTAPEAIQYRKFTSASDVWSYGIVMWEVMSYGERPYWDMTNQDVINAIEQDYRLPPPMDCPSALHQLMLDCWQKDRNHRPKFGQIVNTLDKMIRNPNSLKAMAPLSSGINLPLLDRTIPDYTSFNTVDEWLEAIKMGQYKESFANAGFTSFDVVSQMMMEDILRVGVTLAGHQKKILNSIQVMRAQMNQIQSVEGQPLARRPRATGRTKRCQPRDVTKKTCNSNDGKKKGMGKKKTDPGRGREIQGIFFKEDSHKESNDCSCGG

[24] = biological target: cGMP-dependent protein kinase 1 (Homo sapiens) (UniProt Q13976); assay: Inhibition of PKG1b (unknown origin) using [gamma-33P]ATP assessed as residual activity at 3 uM
cGMP-dependent protein kinase 1 (Homo sapiens), sequence (Q13976 whole entry): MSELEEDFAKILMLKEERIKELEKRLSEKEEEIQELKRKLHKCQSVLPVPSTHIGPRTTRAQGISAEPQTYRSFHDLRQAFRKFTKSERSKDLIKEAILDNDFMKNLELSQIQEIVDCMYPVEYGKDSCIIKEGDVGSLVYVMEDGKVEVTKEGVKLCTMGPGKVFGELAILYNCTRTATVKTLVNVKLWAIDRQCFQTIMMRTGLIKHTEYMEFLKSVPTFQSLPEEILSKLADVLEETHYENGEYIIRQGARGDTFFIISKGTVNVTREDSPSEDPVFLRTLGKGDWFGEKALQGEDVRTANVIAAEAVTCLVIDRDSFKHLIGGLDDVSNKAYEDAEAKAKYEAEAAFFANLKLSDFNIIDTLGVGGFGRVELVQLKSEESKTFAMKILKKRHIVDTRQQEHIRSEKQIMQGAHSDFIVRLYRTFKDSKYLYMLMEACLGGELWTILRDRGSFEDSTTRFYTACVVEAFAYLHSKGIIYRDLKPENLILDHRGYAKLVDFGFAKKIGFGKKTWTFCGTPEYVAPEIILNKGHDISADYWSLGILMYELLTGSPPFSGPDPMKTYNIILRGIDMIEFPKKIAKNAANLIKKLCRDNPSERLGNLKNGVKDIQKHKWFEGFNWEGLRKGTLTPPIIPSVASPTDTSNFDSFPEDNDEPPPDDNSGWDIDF

[25] = biological target: Serine/threonine-protein kinase D2 (Homo sapiens) (UniProt Q9BZL6); assay: Inhibition of PKD2 (unknown origin) using [gamma-33P]ATP assessed as residual activity at 3 uM
[26] = biological target: Dual specificity tyrosine-phosphorylation-regulated kinase 4 (Homo sapiens) (UniProt Q9NR20); assay: Inhibition of DYRK4 (unknown origin) using [gamma-33P]ATP assessed as residual activity at 3 uM; procedure, shortened: as §1
[27] = biological target: Discoidin domain-containing receptor 2 (Homo sapiens) (UniProt Q16832); assay: Inhibition of DDR2 (unknown origin) using [gamma-33P]ATP assessed as residual activity at 3 uM; procedure, shortened: as §1
[28] = biological target: Death-associated protein kinase 1 (Homo sapiens) (UniProt P53355); assay: Inhibition of DAPK1 (unknown origin) using [gamma-33P]ATP assessed as residual activity at 3 uM; procedure, shortened: as §1
[29] = biological target: Tyrosine-protein kinase Mer (Homo sapiens) (UniProt Q12866); assay: Inhibition of c-MER (unknown origin) using [gamma-33P]ATP assessed as residual activity at 3 uM
[30] = biological target: Dual specificity protein kinase CLK4 (Homo sapiens) (UniProt Q9HAZ1); assay: Inhibition of CLK4 (unknown origin) using [gamma-33P]ATP assessed as residual activity at 3 uM; procedure, shortened: as §1
Dual specificity protein kinase CLK4 (Homo sapiens), sequence (Q9HAZ1 whole entry, looked up): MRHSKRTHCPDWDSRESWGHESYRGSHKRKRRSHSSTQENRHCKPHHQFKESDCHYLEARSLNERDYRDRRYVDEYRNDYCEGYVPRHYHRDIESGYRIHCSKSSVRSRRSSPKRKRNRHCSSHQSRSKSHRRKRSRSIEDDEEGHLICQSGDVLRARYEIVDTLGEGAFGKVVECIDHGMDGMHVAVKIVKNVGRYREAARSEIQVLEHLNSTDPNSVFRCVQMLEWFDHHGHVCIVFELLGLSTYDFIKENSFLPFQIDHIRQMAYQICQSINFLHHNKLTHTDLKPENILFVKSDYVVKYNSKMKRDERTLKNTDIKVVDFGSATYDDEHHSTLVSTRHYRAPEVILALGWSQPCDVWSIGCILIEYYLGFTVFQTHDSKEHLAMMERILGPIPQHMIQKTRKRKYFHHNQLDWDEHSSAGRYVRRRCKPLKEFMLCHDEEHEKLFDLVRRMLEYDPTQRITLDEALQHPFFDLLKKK

[31] = biological target: Serine/threonine-protein kinase pim-2 (Homo sapiens) (UniProt Q9P1W9); assay: Inhibition of PIM2 (unknown origin) using [gamma-33P]ATP assessed as residual activity at 3 uM
[32] = biological target: 3-phosphoinositide-dependent protein kinase 1 (Homo sapiens) (UniProt O15530); assay: Inhibition of PDK1 (unknown origin) using [gamma-33P]ATP assessed as residual activity at 3 uM

CCc1ccc(-c2ccc3c(c2)-c2[nH]ncc2S(=O)(=O)N3C)cc1
Activity [1]: 103%
Activity [2]: 101%
Activity [3]: 68%
Activity [4]: 87%
Activity [5]: 95%
Activity [6]: 85%
Activity [7]: 53%
Activity [8]: 101%
Activity [9]: 94%
Activity [10]: 91%
Activity [11]: 73%
Activity [12]: 72%
Activity [13]: 36%
Activity [14]: 100%
Activity [15]: 78%
Activity [16]: 58%
Activity [17]: 87%
Activity [18]: 84%
Activity [19]: 88%
Activity [20]: 81%
Activity [21]: 94%
Activity [22]: 104%
Activity [23]: 95%
Activity [24]: 102%
Activity [25]: 98%
Activity [26]: 103%
Activity [27]: 96%
Activity [28]: 94%
Activity [29]: 86%
Activity [30]: 51%
Activity [31]: 101%
Activity [32]: 95%
